Test results published in ChEMBL document CHEMBL2046352, “Discovery of novel 5-(ethyl or hydroxymethyl) analogs of 2'-'up' fluoro (or hydroxyl) pyrimidine nucleosides as a new class of Mycobacterium tuberculosis, Mycobacterium bovis and Mycobacterium avium inhibitors” (Bioorg Med Chem, 2012).
Calls of active or inactive are those of the source. The calls are words filed in the database; no cut-off is given here.

Tests used:
[1] = test system: Mycobacterium tuberculosis; assay: Antimycobacterial activity against Mycobacterium tuberculosis H37Ra assessed as inhibition of microbial growth at 0.5 to 100 ug/ml incubated for 6 days by MABA method; assay type: functional
Summary of the method: (§1)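 Microplate alamar blue assay in 7H9GC medium. Compounds dissolved in DMSO at 10 mg/mL (stock), diluted to 100, 50, 25, 10, 5, 1 and 0.5 ug/mL, each in triplicate. Frozen inoculum added at final 2.5 x 10^5 CFU/mL. Bacteria-alone and medium-alone control wells. Read by colour change and fluorescence. % inhibition = (test − M bkg)/(B − M bkg) x 100, mean of two experiments. MIC50 = lowest concentration giving ≥50% inhibition.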

[2] = Toxicity against human HuH7 cells after 2 days by [3H]thymidine incorporation assay; assay type: cell-based, Huh-7
Summary of the method: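 Huh-7 cells plated at 1 x 10^4/well and exposed in triplicate to 200, 100, 50, 10 and 1 ug/mL with a DMSO control for two days at 37 °C. Pulsed with 0.5 uCi/well [3H]-thymidine for 12–18 h, harvested onto filters, incorporation counted by liquid scintillation.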

Mycobacterium avium [3] = assay: Antimycobacterial activity against Mycobacterium avium ATCC 25291 assessed as inhibition of microbial growth at 0.5 to 100 ug/ml incubated for 6 days by MABA method; assay type: functional, Mycobacterium avium subsp. avium ATCC 25291; summary of the method: as §1
[4] = Toxicity against human HuH7 cells after 2 days by XTT assay; assay type: cell-based, Huh-7
Summary of the method: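 Huh-7 hepatoma cells seeded at 2 x 10^4/well, allowed to attach 6–8 h, then exposed to 200, 100, 50, 10 and 1 ug/mL with a DMSO control for two days at 37 °C. Viability by XTT, 4 h at 37 °C, absorbance 450–500 nm.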

[5] = test system: Mycobacterium tuberculosis; assay: Antimycobacterial activity against Mycobacterium tuberculosis H37Ra assessed as inhibition of microbial growth at 10 ug/ml incubated for 6 days by MABA method; assay type: functional; conditions: 144 h, read-out: GI; summary of the method: as §1
[6] = test system: Mycobacterium tuberculosis; assay: Antimycobacterial activity against Mycobacterium tuberculosis H37Ra assessed as inhibition of microbial growth at 5 ug/ml incubated for 6 days by MABA method; assay type: functional; conditions: 144 h, read-out: GI; summary of the method: as §1
[7] = test system: Mycobacterium tuberculosis; assay: Antimycobacterial activity against Mycobacterium tuberculosis H37Ra assessed as inhibition of microbial growth at 100 ug/ml incubated for 6 days by MABA method; assay type: functional; conditions: 144 h, read-out: GI; summary of the method: as §1
[8] = test system: Mycobacterium tuberculosis; assay: Antimycobacterial activity against Mycobacterium tuberculosis H37Ra assessed as inhibition of microbial growth incubated for 6 days by MABA method; assay type: functional; conditions: 144 h; summary of the method: as §1
[9] = test system: Mycobacterium tuberculosis; assay: Antimycobacterial activity against Mycobacterium tuberculosis H37Ra assessed as inhibition of microbial growth at 50 ug/ml incubated for 6 days by MABA method; assay type: functional; conditions: 144 h, read-out: GI; summary of the method: as §1
Mycobacterium avium [10] = assay: Antimycobacterial activity against Mycobacterium avium ATCC 25291 assessed as inhibition of microbial growth at 100 ug/ml incubated for 6 days by MABA method; assay type: functional, Mycobacterium avium subsp. avium ATCC 25291; conditions: ATCC 25291, 144 h, read-out: GI; summary of the method: as §1
Mycobacterium avium [11] = assay: Antimycobacterial activity against Mycobacterium avium ATCC 25291 assessed as inhibition of microbial growth at 50 ug/ml incubated for 6 days by MABA method; assay type: functional, Mycobacterium avium subsp. avium ATCC 25291; conditions: ATCC 25291, 144 h, read-out: GI; summary of the method: as §1
[12] = test system: Mycobacterium tuberculosis; assay: Antimycobacterial activity against Mycobacterium tuberculosis H37Rv assessed as inhibition of microbial growth at 1 ug/ml by radiometric-BACTEC assay; assay type: functional; conditions: read-out: GI
[13] = test system: Mycobacterium tuberculosis; assay: Antimycobacterial activity against Mycobacterium tuberculosis H37Ra assessed as inhibition of microbial growth at 0.1 ug/ml incubated for 6 days by MABA method; assay type: functional; conditions: 144 h, read-out: GI
[14] = test system: Mycobacterium tuberculosis; assay: Antimycobacterial activity against Mycobacterium tuberculosis H37Ra assessed as inhibition of microbial growth at 0.5 ug/ml incubated for 6 days by MABA method; assay type: functional; conditions: 144 h, read-out: GI; summary of the method: as §1
[15] = test system: Mycobacterium tuberculosis; assay: Potency index, ratio of MIC50 for cycloserine to MIC50 for compound against Mycobacterium tuberculosis H37Ra incubated for 6 days by MABA method; assay type: functional
Mycobacterium avium [16] = assay: Antimycobacterial activity against Mycobacterium avium ATCC 25291 assessed as inhibition of microbial growth incubated for 6 days by MABA method; assay type: functional, Mycobacterium avium subsp. avium ATCC 25291; conditions: ATCC 25291, 144 h; summary of the method: as §1
[17] = test system: Mycobacterium tuberculosis; assay: Antimycobacterial activity against Mycobacterium tuberculosis H37Rv assessed as inhibition of microbial growth by radiometric-BACTEC assay; assay type: functional
Mycobacterium avium [18] = assay: Antimycobacterial activity against Mycobacterium avium ATCC 25291 assessed as inhibition of microbial growth at 10 ug/ml incubated for 6 days by MABA method; assay type: functional, Mycobacterium avium subsp. avium ATCC 25291; conditions: ATCC 25291, 144 h, read-out: GI; summary of the method: as §1
Mycobacterium avium [19] = assay: Antimycobacterial activity against Mycobacterium avium ATCC 25291 assessed as inhibition of microbial growth at 2 ug/ml incubated for 6 days by MABA method; assay type: functional, Mycobacterium avium subsp. avium ATCC 25291; conditions: ATCC 25291, 144 h, read-out: GI
[20] = test system: Mycobacterium tuberculosis; assay: Antimycobacterial activity against Mycobacterium tuberculosis H37Rv assessed as inhibition of microbial growth at 2 ug/ml by radiometric-BACTEC assay; assay type: functional, organism-based
[21] = test system: Mycobacterium tuberculosis; assay: Antimycobacterial activity against Mycobacterium tuberculosis H37Ra assessed as inhibition of microbial growth at 15 to 20 ug/ml incubated for 6 days by MABA method; assay type: functional

| Compound | CC50 at 48 h [2] [µg/mL] | growth inhibition (GI) (Mycobacterium avium [3]) [%] | CC50 at 48 h [4] [µg/mL] | inhibition of growth at 100 µg/mL [7] [%] | MIC50 [8] [µg/mL] | inhibition of growth at 50 µg/mL [9] [%] | inhibition of growth at 100 µg/mL (Mycobacterium avium [10]) [%] | also measured |
| --- | --- | --- | --- | --- | --- | --- | --- | --- |
| CCc1cn([C@H]2O[C@@H](CO)[C@H](O)[C@H]2F)c(=O)[nH]c1=O (single isomer, unassigned) | > 100 | 0 | > 100 |  |  |  |  | growth inhibition (GI) [1]: 0% |
| CCc1cn([C@@H]2O[C@H](CO)[C@@H](Br)[C@@H]2F)c(=O)[nH]c1=O | > 100 | 0 | > 100 | 78 | 5 | 65 |  | inhibition of growth at 10 µg/mL [5]: 56%; inhibition of growth at 5 µg/mL [6]: 50% |
| CCc1cn2c(nc1=O)O[C@@H]1[C@H](F)[C@H]2O[C@@H]1CO | > 100 |  | > 100 | 25 |  | 25 | 50 | inhibition of growth at 50 µg/mL (Mycobacterium avium [11]): 25% |
| CCc1cn([C@@H]2O[C@H](CO)[C@@H](O)[C@@H]2F)c(=O)nc1N | > 100 | 0 | > 100 | 50 | 100 |  |  |  |
| NNC(=O)c1ccncc1 [ISONIAZID] |  |  |  |  |  |  |  | inhibition of growth at 1 µg/mL [12]: 100%; inhibition of growth at 0.1 µg/mL [13]: 10% |
| O=c1[nH]c(=S)c(CO)cn1[C@@H]1O[C@H](CO)[C@@H](O)[C@@H]1O | > 100 |  | > 100 | 100 | 0.5 | 100 | 73 | inhibition of growth at 10 µg/mL [5]: 90%; inhibition of growth at 0.5 µg/mL [14]: 50%; Ratio [15]: 10; MIC50 (Mycobacterium avium [16]): 10 µg/mL; inhibition of growth at 5 µg/mL [6]: 70%; MIC50 [17]: 1 µg/mL; inhibition of growth at 50 µg/mL (Mycobacterium avium [11]): 58%; inhibition of growth at 10 µg/mL (Mycobacterium avium [18]): 50% |
| O=c1[nH]c(=O)n([C@@H]2O[C@H](CO)[C@@H](O)[C@@H]2O)cc1CO | > 100 | 0 | > 100 |  |  |  |  | growth inhibition (GI) [1]: 0% |
| CCc1cn([C@@H]2O[C@H](CO)[C@@H](O)[C@@H]2F)c(=O)[nH]c1=S | > 100 |  | > 100 | 60 | 50 | 50 | 35 | inhibition of growth at 50 µg/mL (Mycobacterium avium [11]): 25% |
| CCc1cn([C@@H]2O[C@H](COC(C)=O)[C@@H](OC(C)=O)[C@@H]2F)c(=O)[nH]c1=O | > 100 |  | > 100 | 68 |  | 55 | 35 |  |
| CC[C@H]1OC(=O)[C@H](C)[C@@H](O[C@H]2C[C@@](C)(OC)[C@@H](O)[C@H](C)O2)[C@H](C)[C@@H](O[C@@H]2O[C@H](C)C[C@H](N(C)C)[C@H]2O)[C@](C)(OC)C[C@@H](C)C(=O)[C@H](C)[C@@H](O)[C@]1(C)O [CLARITHROMYCIN] |  |  |  |  |  |  |  | inhibition of growth at 2 µg/mL (Mycobacterium avium [19]): 100% |
| CCc1cn([C@@H]2O[C@H](CO)[C@@H](N=[N+]=[N-])[C@@H]2F)c(=O)[nH]c1=O | > 100 | 0 | > 100 |  |  |  |  | growth inhibition (GI) [1]: 0% |
| CO[C@H]1/C=C/O[C@@]2(C)Oc3c(C)c(O)c4c(O)c(c(/C=N/N5CCN(C)CC5)c(O)c4c3C2=O)NC(=O)/C(C)=C\C=C\[C@H](C)[C@H](O)[C@@H](C)[C@@H](O)[C@@H](C)[C@H](OC(C)=O)[C@@H]1C [RIFAMPIN] |  |  |  |  |  |  |  | inhibition of growth at 2 µg/mL (Mycobacterium avium [19]): 90%; inhibition of growth at 0.5 µg/mL [14]: 100%; growth inhibition (GI) [20]: inactive |
| CCc1cn([C@@H]2O[C@H](CO)C[C@@H]2F)c(=O)[nH]c1=O | > 100 |  | > 100 | 25 |  |  | 25 |  |
| COCc1cn([C@@H]2O[C@H](CO)[C@@H](O)[C@@H]2O)c(=O)nc1N | > 100 |  | > 100 | 80 |  | 60 | 20 | inhibition of growth at 10 µg/mL [5]: 50% |
| N[C@@H]1CONC1=O [CYCLOSERINE] |  |  |  | 100 | 5 | 100 |  | inhibition of growth at 10 µg/mL [5]: 60%; growth inhibition (GI) [21]: 80%; inhibition of growth at 5 µg/mL [6]: 50% |
